Results of several laboratories.
Compare with care: the assays were run in different laboratories.
CA9: Carbonic anhydrase 9 (CA9, Homo sapiens, UniProt Q16790)
PRSS1: Serine protease 1 (PRSS1, Bos taurus, UniProt P00760)
PKN1: Serine/threonine-protein kinase N1 (PKN1, Homo sapiens, UniProt Q16512)
SIRT5: NAD-dependent protein deacylase sirtuin-5, mitochondrial (SIRT5, Homo sapiens, UniProt Q9NXA8)
PDE4C: 3',5'-cyclic-AMP phosphodiesterase 4C (PDE4C, Homo sapiens, UniProt Q08493)
MMP9: Matrix metalloproteinase-9 (MMP9, Homo sapiens, UniProt P14780)
HDAC9: Histone deacetylase 9 (HDAC9, Homo sapiens, UniProt Q9UKV0)

Compound | target | effect on | action | technique | time | pH | IC50 [µM]
CNC(=O)c1ccc(NC(=O)CN(Cc2ccc(Cl)cc2)C(=O)c2ccc(S(N)(=O)=O)c(C)c2)c(F)c1 | CA9 | enzyme activity | inhibitor |  |  |  | 0.0288
O=c1c(O)c(-c2ccc(O)c(O)c2)oc2cc(O)cc(O)c12 | Sulfotransferase 1A1 (SULT1A1, Homo sapiens, UniProt P50225) | enzyme activity | inhibitor |  |  |  | 0.529
NS(=O)(=O)c1ccc(NC2=NC(=O)/C(=C\c3ccc(C(=O)O)cc3)S2)cc1 | CA9 | enzyme activity | inhibitor |  |  |  | 0.122
CC1Cc2cc(-c3cn(C)nn3)ccc2N1Cc1ccoc1C(=O)Nc1ccc(S(N)(=O)=O)cc1 (stereo not drawn) | CA9 | enzyme activity | inhibitor |  |  |  | 0.132
Cc1nc2ccc(Cl)cc2c(=O)n1NC(=O)CCl | PRSS1 | enzyme activity | inhibitor |  |  |  | 97.9
O=C(O)c1ccc(-c2c[nH]c3ncc(-c4ccccc4)cc23)cc1C1CCCC1 | PKN1 | enzyme activity | inhibitor |  |  |  | 0.22
CC(NC(=O)c1ccccc1/N=C/c1c(O)ccc2ccccc12)c1ccccc1 (stereo not drawn) | SIRT5 | enzyme activity | inhibitor | HPLC |  |  | > 100
CN(C)Cc1ccc(N2CCN(C(=O)c3ccc(Cl)c(S(N)(=O)=O)c3)CC2)nc1 | CA9 | enzyme activity | inhibitor |  |  |  | 5.7
CC(C)C[C@H](NC(=O)[C@H]1O[C@@H]1C(=O)O)C(=O)NCCCCN=C(N)N | Cathepsin L2 (CTSV, Homo sapiens, UniProt O60911) | enzyme activity | inhibitor |  |  |  | 0.00541
COCCOc1ccc2c(c1)ncn2-c1ccc2cccc(N3CCC(N)CC3)c2n1 | PKN1 | enzyme activity | inhibitor |  |  |  | 0.036
CCc1ccc(/C=N/n2c(C)nc3ccc(C)cc3c2=O)s1 | PRSS1 | enzyme activity | inhibitor |  |  |  | 224
COc1ccc([C@@H]2CN(C(=O)[C@@H](O)CO)C[C@@]2(C)[C@@H](C)O)cc1OC1CN(c2ccc(C)cn2)C1 | PDE4C | enzyme activity | inhibitor |  |  |  | 0.0024
CC(C)c1nc(CN(C)C(=O)N[C@@H](CCN2CCOCC2)C(=O)N[C@H](CC[C@H](Cc2ccccc2)NC(=O)OCc2cncs2)Cc2ccccc2)cs1 | Solute carrier family 22 member 7 (SLC22A7, Homo sapiens, UniProt Q9Y694) | transporter uptake | inhibitor |  |  |  | > 100
CN1CCN(c2ccc(Nc3ncc4cc(C#N)c(=O)n(C5CCCC5)c4n3)cc2)CC1 | Ribosomal protein S6 kinase alpha-6 (RPS6KA6, Homo sapiens, UniProt Q9UK32) | enzyme activity | inhibitor |  |  |  | 0.101
COc1ccc(S(=O)(=O)N2Cc3cc(O)c(O)cc3CC2C(=O)NO)cc1 (stereo not drawn) | MMP9 | enzyme activity | inhibitor |  |  |  | > 1
Nc1ccc(-c2ccncc2)cc1NC(=O)N1CCCC1 | HDAC9 | enzyme activity | inhibitor |  |  |  | > 33.3
COc1ccc(C2=NN(C3CCCCCC3)C(=O)[C@@H]3CC=CC[C@H]23)cc1-c1ccc(C(N)=O)cc1 (relative stereo) | PDE4C | enzyme activity | inhibitor |  |  |  | 0.501
O=C(NS(=O)(=O)c1ccc(COc2ccccc2)cc1)c1cccc(-c2cc(Cl)cc(Cl)c2)c1 | Induced myeloid leukemia cell differentiation protein Mcl-1 (MCL1, Homo sapiens, UniProt Q07820) | ligand displacement |  | FP |  |  | 5.1
CC1Cc2c(-c3cn(C)nn3)cccc2N1Cc1ccoc1C(=O)Nc1ccc(S(N)(=O)=O)cc1 (stereo not drawn) | CA9 | enzyme activity | inhibitor |  |  |  | 0.0112
CC(C)C[C@H](CC(=O)NO)C(=O)N[C@@H](Cc1ccccc1)C(=O)NCCN1CCOCC1 | MMP9 | enzyme activity | inhibitor | fluorescence |  |  | 0.003

Compound | target | effect on | action | technique | time | pH | IC50 [µM]
NS(=O)(=O)c1ccc(CCNC(=O)Nc2ccc(NC(=O)c3ccc(Cl)cc3)cc2)cc1 | CA9 | enzyme activity | inhibitor |  |  |  | 0.096
Clc1ccc(C2(c3ccc(-c4cn[nH]c4)cc3)CCNCC2)cc1 | PKN1 | enzyme activity | inhibitor |  |  |  | 0.049
CC(OC(=O)C1CCCN(C(=O)c2ccc(Cl)cc2)C1)C(=O)Nc1ccc(S(N)(=O)=O)cc1 (stereo not drawn) | CA9 | enzyme activity | inhibitor |  |  |  | 0.0427
CCOCc1nc(O)c(-c2nnc(Cc3ccc(Cl)cn3)o2)c(O)c1-c1c(OC)cccc1OC | Histamine H1 receptor (HRH1, Homo sapiens, UniProt P35367) | ligand displacement |  | radioligand |  |  | > 30
Cc1cc(C(=O)N2CCN(Cc3nc(-c4ccc(Cl)cc4)no3)CC2)ccc1S(N)(=O)=O | CA9 | enzyme activity | inhibitor |  |  |  | 0.081
NS(=O)(=O)c1ccc(Nc2nc(OCC3CCCCC3)c3[nH]cnc3n2)cc1 | PKN1 | enzyme activity | inhibitor |  |  |  | 0.828
CCCC[C@H](NC(=O)C1CN(C)C1)c1ncc(-c2cc3ccccc3nc2OC)[nH]1 | HDAC9 | enzyme activity | inhibitor |  |  |  | > 30
Cc1cc(Nc2cc(CN3CCOCC3)c3nc(C)c(Cc4ccc(Cl)cc4F)n3n2)n[nH]1 | PKN1 | enzyme activity | inhibitor |  |  |  | 4.07
CNC(=O)c1cc2c(Oc3ccc(NC(=O)C4(C(=O)Nc5ccc(F)cc5)CC4)cc3)ccnc2cc1OC | Tyrosine-protein kinase HCK (HCK, Homo sapiens, UniProt P08631) | enzyme activity | inhibitor | radiometric |  |  | 0.024
CCS(=O)(=O)c1cccc(-c2cc(C(=O)NC3CCN(C)CC3)c(C)c3[nH]c4ncc(C)cc4c23)c1 | PKN1 | enzyme activity | inhibitor |  |  |  | 0.086
NS(=O)(=O)c1ccc(NC2=NC(=O)C(CC(=O)Nc3ccc(Br)cc3)S2)cc1 (stereo not drawn) | CA9 | enzyme activity | inhibitor |  |  |  | 0.052
CC(C)c1cc(CNc2nc(Nc3cc(C4CC4)[nH]n3)cc(N3CCN(C)CC3)n2)on1 | PKN1 | enzyme activity | inhibitor |  |  |  | 0.02
COc1cc(/C=N/n2c(C)nc3ccc(C)cc3c2=O)cc([N+](=O)[O-])c1O | PRSS1 | enzyme activity | inhibitor |  |  |  | 55.7
COc1cc2c(c(OC)c1OC)-c1c(cc3c(c1OC)OCO3)[C@H](OC(=O)c1ccccc1)[C@@](C)(O)[C@@H](C)C2 | Cytochrome P450 3A5 (CYP3A5, Homo sapiens, UniProt P20815) | enzyme activity | inhibitor |  | 15 min | pH 7.4 | 0.59
Cn1ncc(Cl)c1-c1cc(C(=O)N[C@H](CN)Cc2ccc(F)c(F)c2)oc1Cl | PKN1 | enzyme activity | inhibitor |  |  |  | 0.019
COc1cc(/C=N/n2c(C)nc3ccc(Br)cc3c2=O)ccc1OCc1ccc(Cl)cc1 | PRSS1 | enzyme activity | inhibitor |  |  |  | 47.8
CCNC(=O)[C@H](CCCNC(=N)CF)NC(=O)c1ccccc1 | Protein-arginine deiminase type-4 (PADI4, Homo sapiens, UniProt Q9UM07) | enzyme activity | inhibitor |  |  |  | 24.3
COc1cc(/C=N/n2c(C)nc3ccc(Br)cc3c2=O)ccc1O | PRSS1 | enzyme activity | inhibitor |  |  |  | 46.4
O=C(NO)c1ccc(CN(c2cnccn2)c2cnccn2)cc1 | SIRT5 | enzyme activity | inhibitor |  |  |  | > 10
